Laboratory results as given in ChEMBL document CHEMBL1629475, “Synthesis of new chalcone derivatives containing a rhodanine-3-acetic acid moiety with potential anti-bacterial activity” (2010).
In brackets after ≈: the same amount, converted by molar mass. Activity calls are given as the source filed them. The calls are words filed in the database; no cut-off is given here.

How the values were obtained:
[1] = tested on: Staphylococcus aureus; experiment: Antibacterial activity against Staphylococcus aureus KCTC 209 after 20 hrs by twofold serial dilution technique; type: functional; conditions: KCTC 209, 20 h
In short: (§1)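 Inoculum was 10⁵ CFU/mL. MIC was read after 20 h at 37 °C. The MRSA and QRSA strains were multidrug-resistant clinical isolates. Oxacillin and norfloxacin served as positive controls.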

[2] = tested on: Staphylococcus aureus; experiment: Antibacterial activity against Staphylococcus aureus MRSA CCARM 3506 after 20 hrs by twofold serial dilution technique; type: functional; conditions: MRSA CCARM 3506, 20 h; in short: as §1
[3] = tested on: Staphylococcus aureus; experiment: Antibacterial activity against Staphylococcus aureus QRSA CCARM 3519 after 20 hrs by twofold serial dilution technique; type: functional; conditions: QRSA CCARM 3519, 20 h; in short: as §1
[4] = tested on: Escherichia coli; experiment: Antibacterial activity against Escherichia coli 1924 after 20 hrs by twofold serial dilution technique; type: functional; conditions: Escherichia coli, 1924, 20 h; in short: as §1
[5] = tested on: Staphylococcus aureus; experiment: Antibacterial activity against Staphylococcus aureus MRSA CCARM 3167 after 20 hrs by twofold serial dilution technique; type: functional; conditions: MRSA CCARM 3167, 20 h; in short: as §1
[6] = tested on: Staphylococcus aureus; experiment: Antibacterial activity against Staphylococcus aureus KCTC 503 after 20 hrs by twofold serial dilution technique; type: functional; conditions: KCTC 503, 20 h; in short: as §1
[7] = tested on: Escherichia coli; experiment: Antibacterial activity against Escherichia coli 1356 after 20 hrs by twofold serial dilution technique; type: functional; conditions: Escherichia coli, 1356, 20 h; in short: as §1
[8] = tested on: Streptococcus mutans; experiment: Antibacterial activity against Streptococcus mutans KCTC 3065 after 20 hrs by twofold serial dilution technique; type: functional; conditions: KCTC 3065, 20 h
In short: (§2)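 Inoculum was 10⁵ CFU/mL, and MIC was read after incubation at 37 °C for 20 h. Oxacillin and norfloxacin were the positive controls.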

[9] = tested on: Staphylococcus aureus; experiment: Antibacterial activity against Staphylococcus aureus RN 4220 after 20 hrs by twofold serial dilution technique; type: functional; conditions: RN 4220, 20 h; in short: as §1
[10] = tested on: Streptococcus mutans; experiment: Antibacterial activity against Streptococcus mutans KCTC 3289 after 20 hrs by twofold serial dilution technique; type: functional; conditions: KCTC 3289, 20 h; in short: as §2
[11] = tested on: Staphylococcus aureus; experiment: Antibacterial activity against Staphylococcus aureus QRSA CCARM 3505 after 20 hrs by twofold serial dilution technique; type: functional; conditions: QRSA CCARM 3505, 20 h; in short: as §1
[12] = tested on: Staphylococcus aureus; experiment: Antibacterial activity against Staphylococcus aureus RN 4220 at 64 ug/ml; type: functional, organism-based
[13] = tested on: Streptococcus mutans; experiment: Antibacterial activity against Streptococcus mutans KCTC 3289 at 64 ug/ml; type: functional, organism-based
[14] = tested on: Escherichia coli; experiment: Antibacterial activity against Escherichia coli 1924 at 64 ug/ml; type: functional, organism-based
[15] = tested on: Staphylococcus aureus; experiment: Antibacterial activity against Staphylococcus aureus KCTC 503 at 64 ug/ml; type: functional, organism-based
[16] = tested on: Escherichia coli; experiment: Antibacterial activity against Escherichia coli 1356 at 64 ug/ml; type: functional, organism-based
[17] = tested on: Staphylococcus aureus; experiment: Antibacterial activity against Staphylococcus aureus KCTC 209 at 64 ug/ml; type: functional, organism-based
[18] = tested on: Streptococcus mutans; experiment: Antibacterial activity against Streptococcus mutans KCTC 3065 at 64 ug/ml; type: functional, organism-based

Structure (SMILES) | MIC [1] [µg/mL] | MIC [2] [µg/mL] | MIC [3] [µg/mL] | MIC [4] [µg/mL] | MIC [5] [µg/mL] | MIC [6] [µg/mL] | MIC [7] [µg/mL] | MIC [8] [µg/mL] | MIC [9] [µg/mL] | MIC [10] [µg/mL] | MIC [11] [µg/mL] | Activity [12] | Activity [13] | Activity [14] | Activity [15] | Activity [16] | Activity [17] | Activity [18]
Cc1onc(-c2ccccc2)c1C(=O)N[C@@H]1C(=O)N2[C@@H]1SC(C)(C)[C@@H]2C(=O)O [OXACILLIN] | 1 (≈ 2.49 µM) | > 64 | 1 (≈ 2.49 µM) | > 64 | > 64 | 1 (≈ 2.49 µM) | > 64 | 1 (≈ 2.49 µM) | 1 (≈ 2.49 µM) | 1 (≈ 2.49 µM) | 1 (≈ 2.49 µM) | – | – | – | – | – | – | –
O=C(O)CN1C(=O)/C(=C\c2ccc(/C=C/C(=O)c3ccccc3F)cc2)SC1=S | > 64 | – | – | > 64 | – | > 64 | > 64 | > 64 | > 64 | > 64 | – | inactive | inactive | inactive | inactive | inactive | inactive | inactive
O=C(O)CN1C(=O)CSC1=S [RHODANINE-3-ACETIC ACID] | > 64 | – | – | > 64 | – | > 64 | > 64 | > 64 | > 64 | > 64 | – | inactive | inactive | inactive | inactive | inactive | inactive | inactive
O=C(O)CN1C(=O)/C(=C\c2ccc(/C=C/C(=O)c3ccc([N+](=O)[O-])cc3)cc2)SC1=S | 4 (≈ 8.8 µM) | 4 (≈ 8.8 µM) | 4 (≈ 8.8 µM) | > 64 | 4 (≈ 8.8 µM) | 4 (≈ 8.8 µM) | > 64 | 8 (≈ 17.6 µM) | 4 (≈ 8.8 µM) | 8 (≈ 17.6 µM) | 4 (≈ 8.8 µM) | – | – | inactive | – | inactive | – | –
O=C(O)CN1C(=O)/C(=C\c2ccc(/C=C/C(=O)c3ccc(F)cc3)cc2)SC1=S | 4 (≈ 9.36 µM) | 4 (≈ 9.36 µM) | 4 (≈ 9.36 µM) | > 64 | 4 (≈ 9.36 µM) | 4 (≈ 9.36 µM) | > 64 | 4 (≈ 9.36 µM) | 4 (≈ 9.36 µM) | 4 (≈ 9.36 µM) | 4 (≈ 9.36 µM) | – | – | inactive | – | inactive | – | –
O=C(O)CN1C(=O)/C(=C\c2ccc(/C=C/C(=O)c3ccc(Cl)cc3)cc2)SC1=S | 4 (≈ 9.01 µM) | 4 (≈ 9.01 µM) | 4 (≈ 9.01 µM) | > 64 | 4 (≈ 9.01 µM) | 4 (≈ 9.01 µM) | > 64 | 4 (≈ 9.01 µM) | 4 (≈ 9.01 µM) | 4 (≈ 9.01 µM) | 4 (≈ 9.01 µM) | – | – | inactive | – | inactive | – | –
O=Cc1ccc(/C=C/C(=O)c2ccc(Cl)cc2Cl)cc1 | 64 (≈ 210 µM) | – | – | > 64 | – | 64 (≈ 210 µM) | > 64 | > 64 | 64 (≈ 210 µM) | > 64 | – | – | – | inactive | – | inactive | – | –
Cc1ccc(C(=O)/C=C/c2ccc(/C=C3/SC(=S)N(CC(=O)O)C3=O)cc2)c(C)c1 | 4 (≈ 9.14 µM) | 4 (≈ 9.14 µM) | 4 (≈ 9.14 µM) | > 64 | 4 (≈ 9.14 µM) | 4 (≈ 9.14 µM) | > 64 | 4 (≈ 9.14 µM) | 4 (≈ 9.14 µM) | 8 (≈ 18.3 µM) | 4 (≈ 9.14 µM) | – | – | inactive | – | inactive | – | –
COc1ccc(C(=O)/C=C/c2ccc(/C=C3/SC(=S)N(CC(=O)O)C3=O)cc2)cc1 | 64 (≈ 146 µM) | – | – | > 64 | – | 64 (≈ 146 µM) | > 64 | 64 (≈ 146 µM) | 64 (≈ 146 µM) | 64 (≈ 146 µM) | – | – | – | inactive | – | inactive | – | –
COCOc1ccc(C(=O)/C=C/c2ccc(/C=C3/SC(=S)N(CC(=O)O)C3=O)cc2)cc1 | > 64 | – | – | > 64 | – | > 64 | > 64 | > 64 | > 64 | > 64 | – | – | – | inactive | – | inactive | – | –
O=C(O)CN1C(=O)/C(=C\c2ccc(/C=C/C(=O)c3ccc(Cl)cc3Cl)cc2)SC1=S | 2 (≈ 4.18 µM) | 2 (≈ 4.18 µM) | 2 (≈ 4.18 µM) | > 64 | 2 (≈ 4.18 µM) | 2 (≈ 4.18 µM) | > 64 | 2 (≈ 4.18 µM) | 2 (≈ 4.18 µM) | 2 (≈ 4.18 µM) | 2 (≈ 4.18 µM) | – | – | inactive | – | inactive | – | –
CCn1cc(C(=O)O)c(=O)c2cc(F)c(N3CCNCC3)cc21 [NORFLOXACIN] | 4 (≈ 12.5 µM) | 4 (≈ 12.5 µM) | > 64 | 16 (≈ 50.1 µM) | 8 (≈ 25.1 µM) | 2 (≈ 6.26 µM) | 16 (≈ 50.1 µM) | 1 (≈ 3.13 µM) | 2 (≈ 6.26 µM) | 1 (≈ 3.13 µM) | > 64 | – | – | – | – | – | – | –
CC(=O)Nc1ccc(C(=O)/C=C/c2ccc(/C=C3/SC(=S)N(CC(=O)O)C3=O)cc2)cc1 | > 64 | – | – | > 64 | – | > 64 | > 64 | > 64 | > 64 | > 64 | – | – | – | inactive | – | inactive | – | –

Now from value to molecule, other results behind:

MIC [1] [µg/mL] | MIC [2] [µg/mL] | MIC [3] [µg/mL] | MIC [4] [µg/mL] | MIC [5] [µg/mL] | MIC [6] [µg/mL] | MIC [7] [µg/mL] | MIC [8] [µg/mL] | MIC [9] [µg/mL] | MIC [10] [µg/mL] | MIC [11] [µg/mL] | Structure (SMILES) | Activity [12] | Activity [13] | Activity [14] | Activity [15] | Activity [16] | Activity [17] | Activity [18]
> 64 | – | – | > 64 | – | > 64 | > 64 | > 64 | > 64 | > 64 | – | O=C(O)CN1C(=O)/C(=C\c2ccc(/C=C/C(=O)c3ccccc3Br)cc2)SC1=S | inactive | inactive | inactive | inactive | inactive | inactive | inactive
8 (≈ 18.2 µM) | 8 (≈ 18.2 µM) | 8 (≈ 18.2 µM) | > 64 | 8 (≈ 18.2 µM) | 8 (≈ 18.2 µM) | > 64 | 8 (≈ 18.2 µM) | 8 (≈ 18.2 µM) | 8 (≈ 18.2 µM) | 8 (≈ 18.2 µM) | COc1cccc(C(=O)/C=C/c2ccc(/C=C3/SC(=S)N(CC(=O)O)C3=O)cc2)c1 | – | – | inactive | – | inactive | – | –
8 (≈ 16.4 µM) | 8 (≈ 16.4 µM) | 8 (≈ 16.4 µM) | > 64 | 8 (≈ 16.4 µM) | 8 (≈ 16.4 µM) | > 64 | 8 (≈ 16.4 µM) | 8 (≈ 16.4 µM) | 8 (≈ 16.4 µM) | 8 (≈ 16.4 µM) | O=C(O)CN1C(=O)/C(=C\c2ccc(/C=C/C(=O)c3cccc(Br)c3)cc2)SC1=S | – | – | inactive | – | inactive | – | –
> 64 | – | – | > 64 | – | > 64 | > 64 | > 64 | > 64 | > 64 | – | COCOc1cccc(C(=O)/C=C/c2ccc(/C=C3/SC(=S)N(CC(=O)O)C3=O)cc2)c1 | – | – | inactive | – | inactive | – | –
64 (≈ 150 µM) | – | – | > 64 | – | 64 (≈ 150 µM) | > 64 | 64 (≈ 150 µM) | 64 (≈ 150 µM) | 64 (≈ 150 µM) | – | O=C(O)CN1C(=O)/C(=C\c2ccc(/C=C/C(=O)c3cccc(F)c3)cc2)SC1=S | – | – | inactive | – | inactive | – | –
64 (≈ 151 µM) | – | – | > 64 | – | 64 (≈ 151 µM) | > 64 | 64 (≈ 151 µM) | 64 (≈ 151 µM) | 64 (≈ 151 µM) | – | Cc1ccc(C(=O)/C=C/c2ccc(/C=C3/SC(=S)N(CC(=O)O)C3=O)cc2)cc1 | – | – | inactive | – | inactive | – | –
64 (≈ 144 µM) | – | – | > 64 | – | 64 (≈ 144 µM) | > 64 | 64 (≈ 144 µM) | 64 (≈ 144 µM) | 64 (≈ 144 µM) | – | O=C(O)CN1C(=O)/C(=C\c2ccc(/C=C/C(=O)c3cccc(Cl)c3)cc2)SC1=S | – | – | inactive | – | inactive | – | –
4 (≈ 8.19 µM) | 4 (≈ 8.19 µM) | 4 (≈ 8.19 µM) | > 64 | 4 (≈ 8.19 µM) | 4 (≈ 8.19 µM) | > 64 | 4 (≈ 8.19 µM) | 4 (≈ 8.19 µM) | 4 (≈ 8.19 µM) | 4 (≈ 8.19 µM) | O=C(O)CN1C(=O)/C(=C\c2ccc(/C=C/C(=O)c3ccc(Br)cc3)cc2)SC1=S | – | – | inactive | – | inactive | – | –
32 (≈ 78.1 µM) | – | – | > 64 | – | 32 (≈ 78.1 µM) | > 64 | 64 (≈ 156 µM) | 32 (≈ 78.1 µM) | 64 (≈ 156 µM) | – | O=C(O)CN1C(=O)/C(=C\c2ccc(/C=C/C(=O)c3ccccc3)cc2)SC1=S | – | – | inactive | – | inactive | – | –
